In ChEMBL document CHEMBL1157704, “Potent activity against K562 cells by polyamide-seco-CBI conjugates targeting histone H4 genes” (Bioorg Med Chem, 2010) one finds Activity, viability and EC50 data, which are given here for six compounds.

The source made the active and inactive calls. The calls are words filed in the database; no cut-off is given here.

In test [1] the test system is K562. Briefly: Downregulation of histone H4E mRNA expression in human K562 cells at 250 nM after 48 hrs by real-time PCR analysis. It counts as functional, cell-based. In outline: (§1)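 Treated K562 cells were assayed by one-step real-time RT-PCR. Reverse transcription ran 50 °C for 10 min, then hot-start polymerase activation at 95 °C for 15 min. Cycling was 45 cycles of 95 °C 15 s, 55 °C 30 s and 72 °C 30 s. Levels were normalized to GAPDH mRNA; error shown as standard deviation.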

Test [2] deals with K562. Briefly: Induction of apoptosis in human K562 cells assessed as non-viable necrotic cells at 250 nM after 48 hrs by annexin-V FITC and propidium iodide staining-based FACS analysis. It counts as functional. Put shortly:
(§2)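 Treated K562 cells […] stained with Annexin V-FITC/propidium iodide. Apoptosis was scored by two-dimensional flow cytometry at a core FACS facility.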
(In general: Flow cytometry measures light scatter and fluorescence of single cells or particles in a stream.)

For test [3], the system named is K562. Briefly: Induction of apoptosis in human K562 cells assessed as late apoptotic cells at 250 nM after 48 hrs by annexin-V FITC and propidium iodide staining-based FACS analysis. It counts as functional. Put shortly: as §2
Test [4] relates to K562. Briefly: Cell cycle arrest in human K562 cells assessed as increase in accumulation at G2/M phase at 250 nM after 48 hrs propidium iodide staining-based FACS analysis. In kind it is functional. Put shortly: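 K562 cells (ATCC, b3a2 Bcr-Abl) exposed to polyamide in culture medium and pelleted at 200g for 5 min. Pellets resuspended in PBS, fixed in prechilled 70% ethanol and stained with propidium iodide (50 µg/mL). DNA content read by flow cytometry as G0–G1, S and G2–M fractions; sub-2C DNA taken as fragmentation/apoptosis.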

In test [5] the test system is K562. Briefly: Induction of apoptosis in human K562 cells assessed as viable cells at 250 nM after 48 hrs by annexin-V FITC and propidium iodide staining-based FACS analysis. It counts as functional. The settings on record: K562, 48 h, read-out: Activity. Put shortly: as §2
The subject of test [6] is K562. Briefly: Downregulation of histone H4C mRNA expression in human K562 cells at 250 nM after 48 hrs by real-time PCR analysis. It counts as functional. Put shortly:
as §1
On the technique in general: Quantitative PCR measures a nucleic acid by following its amplification.

The test system of test [7] is K562. Briefly: Cytotoxicity against human K562 cells by MTS assay. It counts as functional, cell-based. Put shortly: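 Proliferation of K562 cells (ATCC, standard culture) was read as mitochondrial conversion of the MTS tetrazolium to formazan, using the CellTiter 96 Aqueous One reagent. EC50 was derived from these readings.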
In general terms: Formazan colour is commonly taken as a measure of viable cells.

Test [8] has as its system K562. Briefly: Induction of apoptosis in human K562 cells assessed as early apoptotic cells at 250 nM after 48 hrs by annexin-V FITC and propidium iodide staining-based FACS analysis. In kind it is functional. In outline:
as §2

Test [9] relates to histone H4c gene fragment DNA (human). Briefly: Binding affinity to 5'-AGAAAA-3' sequence of 223 bp human histone H4c gene fragment DNA assessed as DNA alkylating activity at 50 to 100 nM after 15 hrs by PAGE.

On to `CN(C)CCCNC(=O)CCNC(=O)c1cc(NC(=O)c2cc(NC(=O)c3cc(NC(=O)c4cc(NC(=O)[C@@H](CCNC(=O)CCCc5ccc(N(CCCl)CCCl)cc5)NC(=O)c5nc(NC(=O)CCNC(=O)c6nc(NC(=O)c7nccn7C)cn6C)cn5C)cn4C)cn3C)cn2C)cn1C`, for which the result in the test with K562 [1] and in the test with K562 [4] was Active. Besides, the Activity is 1.1% in the test with K562 [2], 10.6% in the test with K562 [3], 52% in the test on K562 [6] and 10.3% in the test on K562 [8]. The viability at 0.25 µM with K562 [5] was 78.1%. In the test with K562 [7], the EC50 – broadly, the concentration at which the effect is half-maximal – came to 0.3 µM.
With `CC(=O)Nc1cn(C)c(C(=O)Nc2cc(C(=O)Nc3cn(C)c(C(=O)Nc4cc(C(=O)NCCCC(=O)Nc5cn(C)c(C(=O)Nc6cc(C(=O)Nc7ccc8[nH]c(C(=O)N9CC(CCl)c%10c9cc(O)c9ccccc%109)cc8c7)n(C)c6)n5)n(C)c4)n3)n(C)c2)n1` (centres undefined), the result in test [9] was Active. The EC50 with K562 [7] worked out at 0.033 µM.
For `CC(=O)Nc1cc(C(=O)Nc2cc(C(=O)NCCC(=O)N[C@@H](CCNC(=O)c3cc(NC(=O)c4nc(NC(=O)CCNC(=O)c5nc(NC(C)=O)cn5C)cn4C)cn3C)C(=O)Nc3cn(C)c(C(=O)Nc4cc(C(=O)Nc5ccc6[nH]c(C(=O)N7CC(CCl)c8c7cc(O)c7ccccc87)cc6c5)n(C)c4)n3)n(C)c2)n(C)c1` (some centres undefined), the result in [9] was Active. Moreover, the EC50 in the test on K562 [7] was 0.038 µM.
For the compound `CN(C)CCCNC(=O)CCNC(=O)c1cc(NC(=O)c2cc(NC(=O)c3cc(NC(=O)c4cc(NC(=O)[C@H](CCNC(=O)CCCc5ccc(N(CCCl)CCCl)cc5)NC(=O)c5nc(NC(=O)CCNC(=O)c6nc(NC(=O)c7nccn7C)cn6C)cn5C)cn4C)cn3C)cn2C)cn1C`, the outcome in the test on K562 [1] and with K562 [6] was inactive. The Activity turned out to be 1.39% in the test with K562 [2], 8.88% with K562 [3] and 6.37% in the test with K562 [8]. Further, the outcome with K562 [4] was Active. Moreover, the viability at 0.25 µM in the test on K562 [5] was 83.4%.
For the compound `CN(C)CCCNC(=O)CCNC(=O)c1cc(NC(=O)c2cc(NC(=O)c3cc(NC(=O)c4nc(NC(=O)[C@@H](CCNC(=O)CCCc5ccc(N(CCCl)CCCl)cc5)NC(=O)c5cc(NC(=O)c6cc(NC(=O)CCNC(=O)c7nccn7C)cn6C)cn5C)cn4C)cn3C)cn2C)cn1C`, the outcome in the test on K562 [1] and with K562 [4] was Active. Also, the Activity with K562 [2] is recorded as 3.69%; in the test on K562 [3] it was 9.12%; in the test with K562 [6], 81%; in the test with K562 [8], 10.4%. In addition, in the test with K562 [5], the viability at 0.25 µM worked out at 76.8%. For the same compound, the EC50 with K562 [7] is 0.081 µM.
For `CC(=O)Nc1cc(C(=O)Nc2cc(C(=O)NCCC(=O)N[C@@H](CCNC(=O)c3cc(NC(=O)c4nc(NC(=O)c5cc(NC(=O)c6nc(NC(C)=O)cn6C)cn5C)cn4C)cn3C)C(=O)Nc3cn(C)c(C(=O)Nc4cc(C(=O)Nc5ccc6[nH]c(C(=O)N7CC(CCl)c8c7cc(O)c7ccccc87)cc6c5)n(C)c4)n3)n(C)c2)n(C)c1` (some centres undefined), the result in test [9] was Active. In addition, the EC50 with K562 [7] came to 0.017 µM.
